The values that follow come from ChEMBL document CHEMBL1149615, “Design, synthesis, and biological evaluation of LNA nucleosides as adenosine A3 receptor ligands” (Bioorg Med Chem, 2007).

Bounds are passed on as bounds.

Common to all, as to assay type: functional
Experiment [1] concerns the target T1, Adenosine receptor A3 (Homo sapiens, UniProt P0DMS8).
T1 sequence (P0DMS8 whole entry): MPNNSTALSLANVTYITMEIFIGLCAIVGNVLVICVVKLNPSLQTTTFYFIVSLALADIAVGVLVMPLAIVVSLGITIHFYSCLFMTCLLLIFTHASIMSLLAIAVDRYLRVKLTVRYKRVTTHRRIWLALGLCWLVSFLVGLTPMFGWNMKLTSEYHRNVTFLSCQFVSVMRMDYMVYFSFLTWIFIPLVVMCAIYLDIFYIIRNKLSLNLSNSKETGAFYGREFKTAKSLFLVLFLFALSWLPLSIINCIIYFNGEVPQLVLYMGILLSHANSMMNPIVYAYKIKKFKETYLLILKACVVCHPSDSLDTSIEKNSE
Put plainly: Agonist activity at human adenosine A3 receptor after 15 to 30 mins. The method in brief: (§1)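 AequoScreen cells expressing recombinant human A3 receptor and Gα16 were cultured at least one week, harvested with PBS-EDTA, and loaded overnight at room temperature with coelenterazine H in DMEM-F12 with 0.1% BSA. Cells were injected onto compound and aequorin luminescence was read. Duplicates at 100 µM–0.01 nM (eight concentrations) were normalised to saturating (EC100) IB-MECA to give EC50.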

Experiment [2] has as its target T1, Adenosine receptor A3. Description: (§2) Antagonist activity at human adenosine A3 receptor after 15 to 30 mins.
The target of experiment [3] is T2, Adenosine receptor A3 (Homo sapiens) (UniProt P0DMS8).
T2 sequence (whole entry): T1 sequence (P0DMS8 whole entry)
Described as §2.

Experiment [4] has as its target T3, Adenosine receptor A1 (Homo sapiens, UniProt P30542).
T3 sequence (P30542 whole entry): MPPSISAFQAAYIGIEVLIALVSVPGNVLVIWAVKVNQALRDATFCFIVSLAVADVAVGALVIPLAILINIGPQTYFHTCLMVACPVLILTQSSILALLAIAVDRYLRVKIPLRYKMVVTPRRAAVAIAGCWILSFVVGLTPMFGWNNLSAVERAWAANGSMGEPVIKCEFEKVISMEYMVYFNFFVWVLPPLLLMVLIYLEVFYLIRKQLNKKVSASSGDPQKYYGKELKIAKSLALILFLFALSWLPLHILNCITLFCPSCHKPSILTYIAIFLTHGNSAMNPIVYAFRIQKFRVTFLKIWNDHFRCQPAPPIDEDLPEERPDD
Description: Agonist activity at human adenosine A1 receptor. The method in brief: (§3)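 Clones coexpressing mitochondrial apoaequorin and Gα16 were collected in PBS with 5 mM EDTA. They were loaded with 5 µM coelenterazine H for 4 h at room temperature, washed, and mixed with compound, and aequorin light was recorded for 30 s. Duplicates at eight concentrations from 3000 to 1 nM were fitted by sigmoidal nonlinear regression and expressed as percent of agonist response.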

The target of experiment [5] is T3, Adenosine receptor A1. Put plainly: Antagonist activity at human adenosine A1 receptor. In short, it runs like this: as §3
Experiment [6] has as its target T2, Adenosine receptor A3 (Homo sapiens). Put plainly: Agonist activity at human adenosine A3 receptor after 15 to 30 mins relative to IB-MECA. In short, it runs like this:
as §1

By EC50 is commonly meant the concentration at which the effect is half-maximal. A low value points to higher potency in that assay. As a reminder, the IC50 is the concentration that inhibits the measured activity by half. For `Nc1ncnc2c1ncn2[C@@H]1O[C@@]2(CO)CO[C@@H]1[C@@H]2O`, at Adenosine receptor A3 [1], the half-maximal effective concentration (EC50) is over 100 µM. Moreover, the 50% inhibitory concentration (IC50) against Adenosine receptor A3 [2] was over 100 µM.
Consider `CNC(=O)[C@@]12CN[C@@H]([C@H](n3cnc4c(NCc5cccc(I)c5)ncnc43)O1)[C@@H]2O`, for which the results for the concentration for a half-maximal effect (EC50) on Adenosine receptor A3 [1] and at Adenosine receptor A1 [4] were over 100 µM and over 3 µM, respectively. Also, in experiment [3], the Imax was determined as 100%. At Adenosine receptor A1 [5], the concentration for half-maximal inhibition (IC50) is over 3 µM.
Molecule `OC[C@@]12CO[C@@H]([C@H](n3cnc4c(NCc5cccc(I)c5)ncnc43)O1)[C@@H]2O` registered an EC50 on Adenosine receptor A3 [1] of over 100 µM. In addition, in experiment [3], the Imax turned out to be 100%. The molecule further had an IC50 at Adenosine receptor A3 [2] of 0.15 µM.
As for `CO[C@@H]1[C@H](O)[C@@H](CO)O[C@H]1n1cnc2c(NCc3cccc(I)c3)ncnc21`, the values for the EC50 on Adenosine receptor A3 [1] and on Adenosine receptor A1 [4] were over 100 µM and over 3 µM, respectively. In addition, the Imax in experiment [3] was determined as 100%. The half-maximal inhibitory concentration (IC50) against Adenosine receptor A3 [2] was 0.0017 µM; on Adenosine receptor A1 [5], over 3 µM.
What is called Emax is the size of the effect at its maximum, as opposed to the concentration needed. `CNC(=O)[C@H]1O[C@@H](n2cnc3c(N)ncnc32)[C@H](OC)[C@@H]1O`: at Adenosine receptor A3 [1], the concentration for a half-maximal effect (EC50) came out at 0.453 µM. Moreover, the maximum response (Emax) in experiment [6] turned out to be 100%.
For `CO[C@@H]1[C@H](O)[C@@H](CO)O[C@H]1n1cnc2c(N)ncnc21`, the EC50 is over 100 µM at Adenosine receptor A3 [1] and over 3 µM at Adenosine receptor A1 [4]. The same molecule had an Imax in experiment [3] of 100%. Besides, the IC50 against Adenosine receptor A3 [2] is 0.015 µM; against Adenosine receptor A1 [5] it was over 3 µM.
Turning to `OC[C@@]12CN[C@@H]([C@H](n3cnc4c(NCc5cccc(I)c5)ncnc43)O1)[C@@H]2O`, the EC50 on Adenosine receptor A3 [1] is over 100 µM; on Adenosine receptor A1 [4], over 3 µM. The Imax in experiment [3] was found to be 100%. Besides, the half-inhibitory concentration (IC50) is 0.0082 µM on Adenosine receptor A3 [2] and over 3 µM at Adenosine receptor A1 [5].
`CNC(=O)[C@@]12CN[C@@H]([C@H](n3cnc4c(N)ncnc43)O1)[C@@H]2O` returned a concentration giving a half-maximal response (EC50) at Adenosine receptor A3 [1] of over 100 µM. The Imax in experiment [3] was 100%. In addition, on Adenosine receptor A3 [2], the half-maximal inhibitory concentration (IC50) came to 0.17 µM.
As to `Nc1ncnc2c1ncn2[C@@H]1O[C@@]2(CO)CN[C@@H]1[C@@H]2O`, on Adenosine receptor A3 [1], the EC50 is over 100 µM. This molecule also registered an IC50 at Adenosine receptor A3 [2] of over 100 µM.
`CNC(=O)[C@@]12CO[C@@H]([C@H](n3cnc4c(N)ncnc43)O1)[C@@H]2O`: the EC50 on Adenosine receptor A3 [1] is over 100 µM. For the same molecule, on Adenosine receptor A3 [2], the IC50 was over 100 µM.
Regarding `CNC(=O)[C@H]1O[C@@H](n2cnc3c(NCc4cccc(I)c4)ncnc32)[C@H](OC)[C@@H]1O`, the EC50 is 0.0019 µM at Adenosine receptor A3 [1] and over 3 µM at Adenosine receptor A1 [4]. The molecule further gave a maximum response (Emax) in experiment [6] of 100%. The half-inhibitory concentration (IC50) against Adenosine receptor A1 [5] is over 3 µM.
Molecule `CNC(=O)[C@@]12CO[C@@H]([C@H](n3cnc4c(NCc5cccc(I)c5)ncnc43)O1)[C@@H]2O` showed an EC50 on Adenosine receptor A3 [1] of over 100 µM. This molecule also yielded an IC50 against Adenosine receptor A3 [2] of over 100 µM.
